# A selection: hits, their analogues and other compounds. The true share with any hit is near 5.9%.
# KDM4C inh = inhibitors of GASC-1 (KDM4C) histone demethylase, primary screen, biochemical, single concentration HTS; inhibition, % at 12.5 µM; GST-KDM4C 2-372, H3K9me3 peptide, LANCE TR-FRET; Lysine-specific demethylase 4C (Homo sapiens), Q9H3R0; actives 0.15% (n = 96,000); AID 720574, 2013;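 active = mean replicate inhibition above about 25%, with at least 55% of replicates also reaching it, limit read from the data, passing the limit was not always enough; inconclusive = only one of those two conditions met; inactive = neither condition met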
#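 System: N-terminal GST-fused human GASC-1 (KDM4C) fragment, residues 2-372; amount: enzyme final amount 10 nM; incubation: reaction 30 min RT, detection step 1 h RT; medium: HEPES buffer, pH 7.5, plus ascorbate; technique: LANCE TR-FRET, Eu antibody, ULight-streptavidin, EDTA, ex 340 nm, em 618/671 nm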
# Pf Dd2 inh = P. falciparum Dd2 growth inhibitors, primary screen, SYBR Green fluorescence, single dose replicates; 72 h; stronger effect = lower value; activity change, % at 10 µM; actives 2.3% (n = 94,000); AID 1159554, 2015; in the data active = activity change below about -80%; inconclusive = no clear call, values can overlap the other calls
# T cruzi growth-1 = T. cruzi intracellular proliferation inhibitors, primary screen, cell-based, beta-gal Tulahuen parasites, NIH3T3 host, luminescence | T. cruzi beta-gal in NIH3T3, GalScreen luminescence, 90 h | inhibition, % at 8.34 µM | actives 5.9% (n = 77,000);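 active = mean inhibition above about 93%, with at least 55% of replicates each passing it, limit read from the data, passing the limit was not always enough; inconclusive = only one of those two conditions holds; inactive = neither condition holds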
# IDH1 mut inh = inhibitors of IDH1 R132H reductase, primary screen, biochemical, plate reader, single point. Isocitrate dehydrogenase [NADP] cytoplasmic (Homo sapiens), O75874. diaphorase/resazurin fluorescence, 60 min. inhibition, % at 10 µM. actives 0.18% (n = 70,000). AID 624101, 2012; in the data active = inhibition above about 34%; inconclusive = no clear call, values can overlap the other calls; inactive = below about 11%;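 note: 0% = DMSO and 100% = no enzyme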
# Target sequence (O75874 whole entry R132H): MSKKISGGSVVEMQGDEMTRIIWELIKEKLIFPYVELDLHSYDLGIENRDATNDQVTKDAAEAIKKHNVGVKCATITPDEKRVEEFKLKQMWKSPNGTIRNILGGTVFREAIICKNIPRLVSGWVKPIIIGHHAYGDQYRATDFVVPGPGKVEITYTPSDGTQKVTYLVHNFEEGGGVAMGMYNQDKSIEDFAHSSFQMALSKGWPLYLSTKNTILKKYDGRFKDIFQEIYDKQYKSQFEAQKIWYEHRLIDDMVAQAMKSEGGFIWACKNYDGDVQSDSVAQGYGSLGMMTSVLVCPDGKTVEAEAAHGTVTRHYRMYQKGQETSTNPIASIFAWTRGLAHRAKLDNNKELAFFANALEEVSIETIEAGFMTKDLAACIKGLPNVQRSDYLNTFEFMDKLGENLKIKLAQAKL
# T cruzi growth-2 = T. cruzi intracellular proliferation inhibitors, confirmation, cell-based, NIH3T3 host, beta-gal parasite, luminescence, cherry-pick; shares compounds with T cruzi growth-1; T. cruzi beta-gal in NIH3T3, GalScreen luminescence, 90 h; inhibition, % at 8.35 µM; actives 72% (n = 5,600);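 active = mean replicate inhibition above about 95% and at least 55% of replicates individually reaching it, limit read from the data; inconclusive = only one of the two criteria is met; inactive = neither criterion is met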
# T cruzi growth-3 = inhibitors of intracellular T. cruzi replication, confirmation, NIH3T3 host cells, beta-gal parasites, cherry-pick, set 2 | shares compounds with T cruzi growth-1 | T. cruzi beta-gal in NIH3T3, GalScreen luminescence, 90 h | inhibition, % at 2.09 µM | actives 21% (n = 5,600);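 active = mean inhibition above about 95%, with at least 55% of replicates also reaching it, limit read from the data; inconclusive = meets just one of the two conditions; inactive = meets neither condition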;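 note: plate controls were neutral control median for no effect and positive control median for full effect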
# 3T3 cytotox = cytotoxicity in mouse NIH/3T3 fibroblasts, confirmation, cytotoxicity control for T. cruzi proliferation inhibitor project, cell-based, cherry-pick, single point | shares compounds with T cruzi growth-1 | NIH/3T3 viability, CellTiter-Glo ATP luminescence, 90 h | cytotoxicity (signal decrease), % at 8.35 µM | actives 14% (n = 5,600) | AID 651742, 2012;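 active = mean signal decrease across replicates above about 35% based on untreated-well scatter, with enough replicates individually passing, limit read from the data; inconclusive = no rule stated though some were filed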;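 note: 0% = median of neutral control wells and 100% = median of positive control wells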
# NIH3T3 tox 2 = NIH/3T3 fibroblast cytotoxicity, confirmation, cytotoxicity control, cell-based, cherry-pick, single point, set 2. shares compounds with T cruzi growth-1. NIH/3T3 viability, CellTiter-Glo ATP luminescence, 90 h. inhibition, % at 24.9 µM. actives 56% (n = 5,600). AID 651744, 2012;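 active = mean loss of cell viability signal at or above a set limit, and enough replicates individually reaching it; inconclusive = meets only the mean limit or only the replicate share; inactive = meets neither condition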;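 note: 0% = median of neutral control wells and 100% = median of positive control wells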
# Active calls of the source: *; ? = inconclusive; / = no result given.
SMILES,KDM4C inh,Pf Dd2 inh,T cruzi growth-1,IDH1 mut inh,T cruzi growth-2,T cruzi growth-3,3T3 cytotox,NIH3T3 tox 2
C[C@@H]1CCCCO[C@@H](CN(C)Cc2ccc3c(c2)OCO3)[C@@H](C)CN([C@H](C)CO)C(=O)c2cc(NC(=O)Nc3ccc(F)cc3)ccc2O1,-1,-13,97*,4,114*,30,11,-6
Cc1ccc(S(=O)(=O)N(C)C[C@@H]2OCCCC[C@@H](C)Oc3ccc(NS(=O)(=O)c4cccs4)cc3C(=O)N([C@H](C)CO)C[C@H]2C)cc1,1,-58,59,0,/,/,/,/
C[C@@H]1CCCCO[C@@H](CN(C)Cc2ccc(C(F)(F)F)cc2)[C@@H](C)CN([C@H](C)CO)C(=O)c2cc(NC(=O)Nc3ccc(C(F)(F)F)cc3)ccc2O1,0,62,99*,/,112*,105*,18,6
O=C(Nc1ccc(F)cc1)N[C@H]1CC[C@@H](CC(=O)N2CCCCC2)O[C@@H]1CO,0,-17,10,0,/,/,/,/
C[C@@H]1CCCCO[C@@H](CN(C)Cc2ccc3c(c2)OCO3)[C@@H](C)CN([C@H](C)CO)C(=O)c2cc(NC(=O)Nc3ccc(C(F)(F)F)cc3)ccc2O1,-1,-4,127*,/,90,110*,1,17
C[C@@H]1CCCCO[C@@H](CN(C)C(=O)CCCN(C)C)[C@@H](C)CN([C@H](C)CO)C(=O)c2cc(NC(=O)Nc3ccc(C(F)(F)F)cc3)ccc2O1,0,24,50,/,/,/,/,/
C[C@H](CO)N1C[C@H](C)[C@H](CN(C)C(=O)Nc2ccc(C(F)(F)F)cc2)OCCCC[C@H](C)Oc2ccc(NS(=O)(=O)c3cccs3)cc2C1=O,1,-20,97*,7,97*,105*,-2,1
CCNC(=O)[C@H]1[C@H](CO)[C@H]2Cn3c(ccc(C4=CCCCC4)c3=O)[C@H]2N1C(=O)CC1CC1,5,-5,11,/,/,/,/,/
CN1c2ccc(-c3ccccc3F)cc2[C@H]2[C@H](CCN2S(=O)(=O)c2ccc(F)cc2)[C@H]1CO,6,11,102*,/,100*,55,25,72*
COc1ccc(NC(=O)N[C@@H]2C=C[C@H](CC(=O)NCc3ccccn3)O[C@H]2CO)cc1,2,37,-30,0,/,/,/,/
CCCNC(=O)N1[C@H](CO)[C@H](c2ccc(-c3cccnc3)cc2)[C@@H]1C#N,6,22,-2,0,/,/,/,/
COc1ccc2c3c([nH]c2c1)[C@H](CO)N(C(=O)c1ccccc1)CC31CCN(C)CC1,4,-64,/,/,/,/,/,/
CC(C)NC(=O)N1CCCCN2[C@H](C1)[C@H](c1ccc(C#CC3CC3)cc1)[C@@H]2CO,1,0,36,/,/,/,/,/
O=C(NC[C@H]1N[C@H](CO)[C@H]1c1ccc(-c2ccccc2F)cc1)c1ccccn1,-2,-28,-5,/,/,/,/,/
C[C@@H]1CN([C@@H](C)CO)S(=O)(=O)c2ccc(C#Cc3ccccn3)cc2O[C@H]1CN(C)Cc1ccc(F)cc1,-26,-47,128*,0,97*,?,50*,39*
C[C@H]1CN([C@@H](C)CO)S(=O)(=O)c2ccc(C#Cc3ccc(F)cc3)cc2O[C@@H]1CN(C)C(=O)c1ccccn1,-1,-66,?,/,102*,29,1,52*
O=C(c1ccncc1)N1CCCCN2[C@H](C1)[C@@H](c1ccc(C#Cc3ccccn3)cc1)[C@@H]2CO,1,15,108*,/,105*,13,3,5
